A selection: hits, their analogues and other compounds. The true share with any hit is near 0.38%.
STK33 kinase inh – inhibitors of purified STK33 kinase, primary screen, biochemical, ADP-Glo luminescence, homogeneous, cell-free | inhibition, % at 10 µM | MBP phosphorylation | 320,000 compounds, 0.073% hits;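 active = inhibition at or above 25%, using the most active replicate where run in duplicate; inactive = inhibition below 25%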
A1 inh – caspase 3/7 activation in MEF A1-2A-BIM cells, primary screen, A1 inhibitor project, cell-based, luminescence, HTS | 330,000 compounds, 0.066% hits | caspase activation, % (test concentration not listed) | Caspase-Glo 3/7 luminescence, 3 h; percent of clofoctol response, vehicle zero;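 active = over half of replicate activation scores above 10%, or exactly half above 10 with the replicate mean above 10; inconclusive = replicate mean below 10 yet half the replicates above 10; inactive = over half of replicates below 10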
procasp7 counter – procaspase-7 activators, primary screen, counter-screen for procaspase-3 activator project, biochemical, absorbance, HTS, human; Caspase-7 (Homo sapiens), P55210; recombinant procaspase-7, Ac-DEVD-pNA absorbance 405 nm; D23A/D198A/D206A triple mutant, cannot self-cleave; scale: DMSO 0, 5 µM enzyme 100; activation, % at 8.5 µM; 330,000 compounds, 0.093% hits; AID 463210, 2010;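 active = percent activation above the screen-wide mean plus 3 SD, cut at about 25% in these data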
Target sequence (P55210 whole entry D23A/D198A/D206A): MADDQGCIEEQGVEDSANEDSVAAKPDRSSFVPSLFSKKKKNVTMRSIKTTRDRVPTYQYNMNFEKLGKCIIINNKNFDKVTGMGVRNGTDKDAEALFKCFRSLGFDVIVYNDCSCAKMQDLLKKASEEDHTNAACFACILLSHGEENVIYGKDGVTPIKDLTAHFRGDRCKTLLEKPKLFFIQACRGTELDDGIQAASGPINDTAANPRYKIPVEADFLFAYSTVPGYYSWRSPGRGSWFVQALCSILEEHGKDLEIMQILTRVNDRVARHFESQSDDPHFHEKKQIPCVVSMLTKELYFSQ
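Replicates: singlicate. Assay system: Procaspase-7 triple mutant (PC-7 D3A). Signal: 405 nm absorbance of p-nitroaniline. Times: 1 h preincubation, 2 h reaction. Buffer or medium: Zinc-free HEPES pH 7.4 with 300 mM NaCl, 0.01% Triton X-100. Also added: DEVD-pNA substrate. Benchmarks: DMSO wells as 0%, DMSO with 5 µM added PC-7 as 100%.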
GSK3A inh – blockers of GSK3A enzyme activity – biochemical, luminescence, cell-free homogeneous, HTS, primary screen | Glycogen synthase kinase-3 alpha (Homo sapiens), P49840 | AID 2650, 2010 | 320,000 compounds, 0.1% hits | GSK-3 alpha kinase, ADP-Glo luminescence, 60 min | inhibition, % at 10 µM;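 active = more than half of replicates show inhibition above 20%; inconclusive = some but at most half of replicates above 20% inhibition; inactive = no replicate shows inhibition above 20%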;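 also: GST-tagged GSK-3 alpha with peptide substrate and 25 µM ATP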
GSK3beta inhib – human GSK3beta kinase inhibitors, primary screen, biochemical, cell-free homogeneous, HTS | Glycogen synthase kinase-3 beta (Homo sapiens), P49841 | GST-GSK3beta kinase, ADP-Glo luminescence, 60 min; hits give low values | activity score (negative = inhibition), % at 10 µM | 300,000 compounds, 0.038% hits;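 active = more than half of replicate wells score below -50%, meaning over 50% inhibition versus plate controls; inconclusive = some replicates but at most half score below -50%; inactive = no replicate scores below -50%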
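test system = GST-tagged human GSK3beta kinase, cell-free | reagent = 25 µM ATP with peptide substrate | dosing = one dose of 10 µM per compound | schedule = 60 min reaction, RT | detection = luminescent ADP-Glo measurement of ADP formed | control set = DMSO neutral wells and GW8510 at 20 µM as positive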
proCasp3 act – activators of human procaspase-3 D3A mutant, primary screen, biochemical, absorbance, PC-3 D3A mutant, single concentration; 330,000 compounds, 0.11% hits; recombinant procaspase-3 D3A, Ac-DEVD-pNA absorbance 405 nm; activation, % at 8.5 µM;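 active = activation above the mean of all tested compounds plus 3 SD, cut at about 21% in these data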
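Assay system – Procaspase-3 D3A mutant, all three cleavage aspartates alanine · Controls – DMSO-only low control, 5 µM PC-3 D3A high control · Schedule – 1 h compound preincubation, 2 h substrate hydrolysis at 25 °C · Signal – 405 nm absorbance of p-nitroaniline, reads at 0 and 120 min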
Large screens that a line does not name were inactive.

Cc1ccc2c(c1)C(c1ccccc1)=NCC(=O)N2	none
O=C1CN=C(c2ccccc2)c2c(sc3c2CCCC3)N1	GSK3A inh 56
O=C1CN=C(c2cccs2)c2c(sc3c2CCCC3)N1	GSK3A inh 82, GSK3beta inhib -59
Cc1ccccc1-n1c(C)nc2sccc2c1=O	none
CCN1C(=O)C(=C/C=C/c2ccco2)C(=O)N(CC)C1=S	none
CCOC(=O)CC1=C(C(=O)OCC)C2(C(=O)Nc3ccccc32)C(C#N)=C(N)O1 (stereo unspecified)	A1 inh 6.5
O=[N+]([O-])c1cc(S(=O)(=O)c2ccc(O)c([N+](=O)[O-])c2)ccc1O	none
CC[n+]1c(/C=C/N(C)c2ccccc2)sc2ccc(Cl)cc21	GSK3beta inhib -53
O=C1NC2NC(=O)N([N+](=O)[O-])C2N1 (stereo unspecified)	none
O=C1CN=C(c2ccc[nH]2)c2cc(Cl)ccc2N1	none
C[C@H]1CCCC(=O)CCC/C=C/c2cc(O)cc(O)c2C(=O)O1	STK33 kinase inh 28, GSK3A inh 52
COc1ccc(-n2c(O)c(C(C)=NCCCn3ccnc3)c(=O)[nH]c2=O)cc1	GSK3A inh 54
CCCC1=C(C(=O)OCC)C2(C(=O)Nc3ccc(C)cc32)C(C#N)=C(N)O1 (stereo unspecified)	none
Cn1c(CN2CCN(C(=O)COc3ccccc3)CC2)nc2cc([N+](=O)[O-])ccc21	none
Cc1cc2c(s1)NC(=O)CN=C2c1cccs1	GSK3A inh 54
Cc1ccccc1C1=NCC(=O)N(CC(=O)NCc2ccco2)c2sc3c(c21)CCCC3	A1 inh inconclusive (no result: GSK3beta inhib)
CCN1C(=O)C(=C2C=C(C)N(Cc3ccco3)C(C)=C2)C(=O)N(CC)C1=S	GSK3A inh 55
COc1ccc2nc(NC(=O)CCc3nc(C4=CCN(C)CC4)no3)sc2c1	GSK3A inh 53
CCC(=NCCc1c[nH]c2ccccc12)c1c(O)n(C)c(=O)n(C)c1=O	none
CC1=CC2/C=C(\C)CCC(O)C(O)/C=C/C(=O)C23C(=O)NC(CC(C)C)C3C1C (stereo unspecified)	none
Oc1ccccc1-[n+]1c(-c2ccccc2)cc(-c2ccccc2)c(O)c1-c1ccccc1	none
CN(C)c1ccc(/C=C/C=C/c2sc3ccccc3[n+]2C)cc1	none
CC(=O)OC(C)(C)/C=C/C(=O)C(C)(O)C1[C@H](O)C[C@@]2(C)C3CC=C4C(CC[C@@H](O)C4(C)C)[C@]3(CO)C(=O)C[C@]12C (stereo partly specified)	A1 inh 11
C/C1=C\[C@@H](C)C/C=C/[C@H]2[C@@H]3O[C@]3(C)[C@@H](C)[C@H]3[C@H](Cc4c[nH]c5ccccc45)NC(=O)[C@]32C(=O)/C=C/C(=O)[C@@H]1O	A1 inh 11
Oc1cc2c(cc1O)[C@H]1c3ccccc3CN[C@@H]1CC2	STK33 kinase inh 28
COc1ccc(N=C2SCCCN2C)cc1	none
NC(=S)c1cn(C2OC(CO)C(O)C2O)c2ncnc(N)c12 (stereo unspecified)	STK33 kinase inh 67, GSK3A inh 64, GSK3beta inhib -52

Source: PubChem BioAssay
